S1P4 antag: antagonists of human S1P4 receptor | O95977 | S1P4-expressing cells, antagonist mode, reporter read-out | inhibition, % at 4.98 µM | actives 0.26% (n = 220,000) | AID 1510; in the data active means inhibition above about 29%;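 further: 0% = wells stimulated with agonist and 100% = vehicle wells without agonist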
S1P3 antag: blocks the human S1P3 receptor; Q99500; CHO S1P3 NFAT-BLA reporter, FRET fluorescence, antagonist mode; inhibition, % at 4.98 µM; actives 0.27% (n = 170,000);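 active means inhibition above the plate cutoff, the mean inhibition of test wells on that plate plus 3 SD, cut at about 28% in these data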;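 further: cells challenged with S1P at its EC80 of 0.8 µM; blue over green emission ratio from cleaved BLA substrate after 4 h stimulation; 0% = S1P-stimulated wells and 100% = unstimulated DMSO-only wells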
MDM2 E3 inh: blocks human Mdm2 ubiquitin ligase activity | signal enhancement, % at 5 µM | cell-based MDM2 ubiquitination luciferase reporter, 2 h; 0 = plate control, 100 = twice control, blank-subtracted | Q00987 | AID 1230 | actives 0.11% (n = 210,000);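 active means signal enhancement of 30% or more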;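 further: luminescence tracks abundance of the self-degrading MDM2-luciferase fusion protein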
Target sequence (Q00987 whole entry, looked up, the tested form may be a part): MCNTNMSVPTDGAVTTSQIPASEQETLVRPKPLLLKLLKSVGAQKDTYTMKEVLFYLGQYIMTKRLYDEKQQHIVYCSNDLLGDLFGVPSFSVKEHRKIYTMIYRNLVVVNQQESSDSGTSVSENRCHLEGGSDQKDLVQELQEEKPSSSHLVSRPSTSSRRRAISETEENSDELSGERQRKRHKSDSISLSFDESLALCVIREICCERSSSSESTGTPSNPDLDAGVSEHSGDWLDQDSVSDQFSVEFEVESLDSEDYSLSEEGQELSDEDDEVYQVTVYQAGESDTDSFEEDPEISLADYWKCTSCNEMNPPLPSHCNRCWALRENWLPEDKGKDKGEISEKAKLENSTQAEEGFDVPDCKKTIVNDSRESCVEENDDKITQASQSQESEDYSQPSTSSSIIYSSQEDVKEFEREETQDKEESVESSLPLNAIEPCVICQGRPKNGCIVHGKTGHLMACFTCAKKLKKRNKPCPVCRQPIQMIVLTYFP
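Buffer or medium: Cells held in DMEM | Assay system: Stable mammalian line carrying autodegrading MDM2–luciferase fusion reporter | Quantity: 2000 cells/well | Times: 4 h settle plus 2 h compound, 37 °C | Doses: One concentration, 5 µM, with 0.2% DMSO | Technique: Luminescence with SteadyLite reagent, 15 min at room temperature | Benchmarks: Plate controls and plate blanks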
L major viab: Leishmania major promastigote growth inhibition. Leishmania major promastigotes, resazurin fluorescence viability. inhibition, % at 10 µM. actives 9% (n = 200,000). AID 1063; in the data active means inhibition above about 50%;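 further: promastigotes grown with compound for 44 hours at 28 °C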
S1P4 ag: agonists of human S1P4 receptor; activation, % at 4.98 µM; S1P4-expressing cell line, agonist reporter assay; actives 0.35% (n = 220,000); O95977; in the data active means activation above about 11%;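 further: 0% = DMSO vehicle and 100% = reference agonist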
The depositor's hits bear a star. The full list was thinned out, with hits kept by preference.

What do the screens show for `CCNC(=O)C(=O)NCc1ccncc1`?
S1P4 antag: 16.4; S1P3 antag: -11.9; MDM2 E3 inh: -9.5; L major viab: -3.6; S1P4 ag: -1.1

What do the screens show for `CCOC(=O)Cc1csc(NC(=O)CCN2C(=O)c3ccccc3C2=O)n1`?
S1P4 antag: -3.2; S1P3 antag: -66.5; MDM2 E3 inh: -7.2; L major viab: -1.4; S1P4 ag: 4.3

How did COc1cc(C(=O)Nc2cccc(-c3nc4cc(C)cc(C)c4o3)c2)cc(OC)c1OC do in these assays?
S1P4 antag: 5.1; S1P3 antag: 12.4; MDM2 E3 inh: -2.5; L major viab: -0.7; S1P4 ag: 0.1

How did CC(C)CC(NC(=O)c1ccc(Cl)cc1)C(=O)O (stereo not given) do in these assays?
S1P4 antag: 18.4; MDM2 E3 inh: 4.5; L major viab: 84.0*; S1P4 ag: -3.1

How did O=C(CC1S/C(=N/N=C/c2c[nH]c3ccccc23)NC1=O)Nc1ccccc1 (stereo not given) do in these assays?
S1P4 antag: -14.7; S1P3 antag: -11.7; MDM2 E3 inh: 9.0; L major viab: 78.7*; S1P4 ag: -0.9

Results for O=Nc1c(O)n(Cc2ccc(Cl)c(Cl)c2)c2ccccc12 ?
S1P4 antag: 0.4; MDM2 E3 inh: -8.3; L major viab: 77.0*; S1P4 ag: 0.1

How did O=C(c1ccccc1F)N1CCN(C2CCC(c3ccccc3)CC2)CC1 (stereo not given) do in these assays?
S1P4 antag: 1.1; S1P3 antag: 0.1; MDM2 E3 inh: -1.8; L major viab: 97.1*; S1P4 ag: -0.5

Results for OC(c1ccccc1)c1nccc2ccccc12 (stereo not given) ?
S1P4 antag: -2.4; S1P3 antag: -10.1; MDM2 E3 inh: -11.2; L major viab: 4.4; S1P4 ag: -2.3

How did CSc1nnc2n(Cc3ccccc3)c(=O)c3c4c(sc3n12)COC(C(C)C)C4 (stereo not given) do in these assays?
S1P4 antag: -8.2; MDM2 E3 inh: -8.1; L major viab: 5.2; S1P4 ag: 1.7

What do the screens show for `Cc1oc2ccc(O)c(CN3CCOCC3)c2c1C(=O)c1ccc(Cl)cc1`?
S1P4 antag: 8.9; S1P3 antag: -44.0; MDM2 E3 inh: -9.4; L major viab: 52.1*; S1P4 ag: -0.2

What do the screens show for `CC(C)CNC(=O)c1cnn2c(C(F)(F)F)cc(C(F)(F)F)nc12`?
S1P4 antag: 3.6; S1P3 antag: -3.4; MDM2 E3 inh: -13.9; S1P4 ag: 1.2

Results for O=C(OCCOc1ccccc1)c1n[nH]c2ccccc12 ?
S1P4 antag: 2.2; S1P3 antag: -9.5; MDM2 E3 inh: -11.4; S1P4 ag: 0.7

What do the screens show for `CCC(c1nnnn1CCc1ccccc1)N(Cc1ccco1)Cc1cc2cccc(C)c2[nH]c1=O` (stereo not given)?
S1P4 antag: -4.5; S1P3 antag: 41.9; MDM2 E3 inh: -18.9; L major viab: 98.5*; S1P4 ag: 0.8

How did COc1cc(-c2nc(-c3ccc4c(c3)-c3ccccc3S4(=O)=O)c(-c3ccccc3)[nH]2)cc(OC)c1OC do in these assays?
S1P4 antag: 12.9; L major viab: 98.9*; S1P4 ag: 1.3

Results for CC(=O)[C@H]1[C@@H]2C(=O)N(c3cccc(Cl)c3)C(=O)[C@@H]2[C@H]2c3ccccc3C=CN21 ?
S1P4 antag: -0.5; MDM2 E3 inh: -29.2; L major viab: -2.8; S1P4 ag: 0.8

What do the screens show for `O=C(N/N=C/C1C(c2ccccc2)C1(Cl)Cl)c1cccc(Br)c1` (stereo not given)?
S1P4 antag: -6.0; MDM2 E3 inh: -4.2; L major viab: -0.8; S1P4 ag: 0.6

What do the screens show for `CCN(CCO)C(=O)CC(c1ccccc1)c1cc(Br)ccc1O` (stereo not given)?
S1P4 antag: -6.8; S1P3 antag: -15.4; MDM2 E3 inh: -6.2; L major viab: 50.1*; S1P4 ag: 0.2

How did O=C(Nc1ccc2oc(-c3ccccc3F)nc2c1)c1ccc2c(c1)OCCO2 do in these assays?
S1P4 antag: -20.3; S1P3 antag: -36.8; MDM2 E3 inh: -5.8; L major viab: 65.5*; S1P4 ag: 1.9

What do the screens show for `COC(=O)c1ccc(CN2CCCC(CCC(=O)NCc3ccc(C)o3)C2)cc1` (stereo not given)?
S1P4 antag: -23.9; S1P3 antag: -4.4; MDM2 E3 inh: 2.9; L major viab: 76.9*; S1P4 ag: 1.1

Results for Cc1ccccc1-c1nnn(CC(=O)Nc2ccc3c(c2)OCCO3)n1 ?
S1P4 antag: 1.7; S1P3 antag: 1.7; MDM2 E3 inh: -27.3; L major viab: 1.7; S1P4 ag: 2.6

What do the screens show for `CCc1[nH]nc2c1C(C1C=CCCC1)C(C#N)=C(N)O2` (stereo not given)?
S1P4 antag: -1.7; S1P3 antag: -18.0; MDM2 E3 inh: 4.8; L major viab: 97.0*; S1P4 ag: 0.3

Results for c1ccc(Nc2nc(N3CCCCC3)nc(N3CCNCC3)n2)cc1 ?
S1P4 antag: -11.9; S1P3 antag: -5.7; MDM2 E3 inh: -9.6; L major viab: 100.3*; S1P4 ag: 0.7

How did Cn1c(NC(=O)c2ccccc2F)c(-c2cccs2)c(=O)c2ccccc21 do in these assays?
S1P4 antag: -24.3; S1P3 antag: -12.9; MDM2 E3 inh: -4.1; S1P4 ag: 1.7

Results for CCN(Cc1ccccc1)S(=O)(=O)c1cc(C(=O)NCC2CCCCC2)ccc1OC ?
S1P4 antag: -1.9; S1P3 antag: 18.2; MDM2 E3 inh: -7.3; L major viab: 98.4*; S1P4 ag: 0.8

How did Cc1ccc(C(=O)C(C)[n+]2cccc(C(N)=O)c2)cc1 (stereo not given) do in these assays?
S1P4 antag: -13.0; S1P3 antag: 1.6; MDM2 E3 inh: -9.7; L major viab: -12.2; S1P4 ag: 1.7

How did Cc1csc(SCC(=O)c2cc(C)n(Cc3cccs3)c2C)n1 do in these assays?
S1P4 antag: 2.1; S1P3 antag: 27.1; MDM2 E3 inh: -21.1; L major viab: 56.1*; S1P4 ag: 1.4

How did COc1ccc(NC(=O)c2c3c(nc4ccccc24)CCN(Cc2ccccc2)C3)c(OC)c1 do in these assays?
S1P4 antag: -5.0; S1P3 antag: -4.5; MDM2 E3 inh: -14.8; L major viab: 1.8; S1P4 ag: 2.8

How did CN(c1cccc(NC(=O)CN(c2cccc(Cl)c2)S(=O)(=O)c2ccc(Cl)cc2)c1)S(C)(=O)=O do in these assays?
S1P4 antag: -9.1; S1P3 antag: -0.1; MDM2 E3 inh: 4.3; L major viab: 72.2*; S1P4 ag: 0.4

Results for CN1c2ccccc2N(C)C1(C)c1cccc2ccccc12 ?
S1P4 antag: -19.8; S1P3 antag: -23.0; MDM2 E3 inh: 0.3; L major viab: 35.5; S1P4 ag: 1.0

What do the screens show for `CC(C)NCCCOc1ccc(C(C)(C)c2ccccc2)cc1`?
S1P4 antag: -15.9; MDM2 E3 inh: -11.0; L major viab: 99.3*; S1P4 ag: 1.9
